For data set [1], the target named is T1, Serine/threonine-protein kinase 3 (Homo sapiens, UniProt Q13188).
T1 sequence (Q13188 whole entry): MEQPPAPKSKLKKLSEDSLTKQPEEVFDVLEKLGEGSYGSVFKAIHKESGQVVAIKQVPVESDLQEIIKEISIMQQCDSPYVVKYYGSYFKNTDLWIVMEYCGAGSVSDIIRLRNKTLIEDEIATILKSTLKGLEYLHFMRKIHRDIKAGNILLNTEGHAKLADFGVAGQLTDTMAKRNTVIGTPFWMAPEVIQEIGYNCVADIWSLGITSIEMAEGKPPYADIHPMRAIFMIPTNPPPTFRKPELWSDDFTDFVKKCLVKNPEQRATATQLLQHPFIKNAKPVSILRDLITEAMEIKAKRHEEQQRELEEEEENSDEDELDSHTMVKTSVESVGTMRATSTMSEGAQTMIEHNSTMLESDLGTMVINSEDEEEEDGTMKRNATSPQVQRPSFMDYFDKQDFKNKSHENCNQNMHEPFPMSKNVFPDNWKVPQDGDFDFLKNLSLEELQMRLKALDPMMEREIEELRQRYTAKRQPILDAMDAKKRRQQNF
In words: Inhibition of Flag-tagged full-length MST2 (unknown origin) transfected in HEK293T cells assessed as MOB1a phosphorylation level incubated for 3 hrs by immunoblot analysis.

The subject of data set [2] is Tyrosine-protein kinase ABL1 (Homo sapiens), P00519 [E255K]. In words: Inhibition of phosphorylated ABL1 E255K mutant (unknown origin) assessed as remaining activity at 1 uM by Kinome scan method relative to control.
For data set [3], the target named is Activin receptor type-1-like (Homo sapiens) (UniProt P37023). Description: Inhibition of ACVRL1 (unknown origin) assessed as remaining activity at 1 uM by Kinome scan method relative to control. An outline of the steps: (§1)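 Active-site-dependent competition-binding (KINOMEscan) panel of 468 kinases, test compound at 1 μM (from a 10 mM DMSO stock). Read-out is ctrl% = (test signal − positive control signal)/(negative control signal − positive control signal) × 100. DMSO is the negative control (100%) and a control compound is the positive control (0%). Lower ctrl% means tighter binding.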

Data set [4] addresses Calcium/calmodulin-dependent protein kinase type 1B (Homo sapiens) (UniProt Q6P2M8). In words: Inhibition of CAMK1B (unknown origin) assessed as remaining activity at 1 uM by Kinome scan method relative to control. Summed up:
as §1

In data set [5] the target is Cyclin-dependent kinase-like 5 (Homo sapiens) (UniProt O76039). In words: Inhibition of CDKL5 (unknown origin) assessed as remaining activity at 1 uM by Kinome scan method relative to control. An outline of the steps:
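Active-site-dependent competition-binding profiling (KINOMEscan) at 1 μM against a 468-kinase panel; compound supplied from a 10 mM DMSO stock. Read-out is ctrl% = (test signal − positive control signal)/(negative control signal − positive control signal) × 100. DMSO is the negative control (100%) and a control compound the positive control (0%). Lower ctrl% means tighter binding.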

For data set [6], the target named is Receptor tyrosine-protein kinase erbB-4 (Homo sapiens) (UniProt Q15303). Description: Inhibition of ERBB4 (unknown origin) assessed as remaining activity at 1 uM by Kinome scan method relative to control.
Data set [7] deals with Fibroblast growth factor receptor 3 (Homo sapiens) (UniProt P22607). Description: Inhibition of FGFR3 (unknown origin) assessed as remaining activity at 1 uM by Kinome scan method relative to control.
Data set [8] deals with Receptor-type tyrosine-protein kinase FLT3 (Homo sapiens) (UniProt P36888). In words: Inhibition of FLT3-autoinnibited (unknown origin) assessed as remaining activity at 1 uM by Kinome scan method relative to control.
In data set [9] the target is G protein-coupled receptor kinase 3 (Homo sapiens) (UniProt P35626). In words: Inhibition of GRK3 (unknown origin) assessed as remaining activity at 1 uM by Kinome scan method relative to control.
Data set [10] addresses Serine/threonine-protein kinase MARK1 (Homo sapiens) (UniProt Q9P0L2). Description: Inhibition of MARK1 (unknown origin) assessed as remaining activity at 1 uM by Kinome scan method relative to control.
Data set [11] concerns the target Serine/threonine-protein kinase PAK 5 (Homo sapiens) (UniProt Q9P286). In words: Inhibition of PAK7 (unknown origin) assessed as remaining activity at 1 uM by Kinome scan method relative to control.
Data set [12] concerns the target Cyclin-dependent kinase 2 homolog (Plasmodium falciparum (isolate K1 / Thailand)) (UniProt Q07785). Description: Inhibition of Plasmodium falciparum PK5 assessed as remaining activity at 1 uM by Kinome scan method relative to control.
Data set [13] concerns the target Phosphatidylinositol 4,5-bisphosphate 3-kinase catalytic subunit gamma isoform (Homo sapiens, UniProt P48736). In words: Inhibition of PIK3CG (unknown origin) assessed as remaining activity at 1 uM by Kinome scan method relative to control.
The target in data set [14] is Serine/threonine-protein kinase WNK3 (Homo sapiens) (UniProt Q9BYP7). Description: Inhibition of WNK3 (unknown origin) assessed as remaining activity at 1 uM by Kinome scan method relative to control.
A short description of data set [15]: MRT (0 to infinity) in male Sprague-Dawley rat at 5 mg/kg, iv measured for 24 hrs by LC-MS/MS analysis. Format: ADME, organism-based. Particulars: in vivo.
Data set [16] is described as follows: Cmax in male Sprague-Dawley rat at 10 mg/kg, po measured for 24 hrs by LC-MS/MS analysis. Particulars: in vivo. Format: ADME, organism-based. An outline of the steps: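 Sprague-Dawley rats, single intravenous or oral dose. Parameters (half-life, AUC, bioavailability) reported in a supplementary table.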
Data set [17] has as its system Mus musculus. In words: In vivo inhibition of MST1/2 in mouse assessed as MOB1 phosphorylation level at 1 mg/kg, ip administration and measured after between 1.5 to 6 hrs by immunoblot analysis. Format: functional, organism-based. Particulars: time 1.5-6 hrs. Summed up:
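Wild-type mice received 1 mg/kg intraperitoneally, with vehicle of 0.1% citric acid aqueous solution containing 20% Kolliphor HS 15. Livers were harvested over 0–12 h and lysates immunoblotted for p-MOB1 and p-YAP, normalized to control. Means ± SD, n = 3.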
On the technique in general: A western blot detects proteins with antibodies after separation by electrophoresis.

The nature of data set [18]: Acute toxicity in mouse assessed as increase in CK19-positive cells at 1 mg/kg,ip administrated once a daily for 3 weeks by H and E staining based immunohistochemical analysis relative to control. Type of data set: organism-based, Liver. The settings on record: in vivo, 504 h. Summed up: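 Postnatal mice dosed from 10 days of age with vehicle or 1 mg/kg once per day for 21 days (3 weeks). Vehicle is 0.1% citric acid aqueous solution containing 20% Kolliphor HS 15. Liver sections stained with H&E and by IHC for CK19 and BrdU, with positive cells quantified (n = 3). Liver/body weight ratio recorded (n = 4). Values are means ± SD versus vehicle, Student's t test.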

Data set [19] relates to Mus musculus. In words: Protection against APAP induced liver injury in mouse assessed as increase in survival rate at 1 mg/kg, ip administered at 2.5 hrs […]. Format: functional. Summed up:
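Wild-type mice given oral APAP 400 mg/kg, then i.p. vehicle, NAC 250 mg/kg, 1 mg/kg test agent, or NAC plus test agent at 1.5 or 2.5 h. Mortality was tracked with n = 10–11 per group, Mantel-Cox test. Separately, TUNEL was done on liver after 200 mg/kg APAP with treatment at 2.5 h.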

Data set [20] deals with Mus musculus. In words: Protection against APAP induced liver injury in mouse assessed as decrease in mortality rate at 1 mg/kg, ip administered at 2.5 hrs. Format: functional, organism-based.

Active and inactive are the calls of the source. The calls are words filed in the database; no cut-off is given here.

Results on one molecule are retold here after ChEMBL document CHEMBL5705905, “Pharmacological targeting of kinases MST1 and MST2 augments tissue repair and regeneration” (Sci Transl Med, 2016).

Fibroblast growth factor receptor 3 (Homo sapiens), sequence (P22607 23-806 limits assumed): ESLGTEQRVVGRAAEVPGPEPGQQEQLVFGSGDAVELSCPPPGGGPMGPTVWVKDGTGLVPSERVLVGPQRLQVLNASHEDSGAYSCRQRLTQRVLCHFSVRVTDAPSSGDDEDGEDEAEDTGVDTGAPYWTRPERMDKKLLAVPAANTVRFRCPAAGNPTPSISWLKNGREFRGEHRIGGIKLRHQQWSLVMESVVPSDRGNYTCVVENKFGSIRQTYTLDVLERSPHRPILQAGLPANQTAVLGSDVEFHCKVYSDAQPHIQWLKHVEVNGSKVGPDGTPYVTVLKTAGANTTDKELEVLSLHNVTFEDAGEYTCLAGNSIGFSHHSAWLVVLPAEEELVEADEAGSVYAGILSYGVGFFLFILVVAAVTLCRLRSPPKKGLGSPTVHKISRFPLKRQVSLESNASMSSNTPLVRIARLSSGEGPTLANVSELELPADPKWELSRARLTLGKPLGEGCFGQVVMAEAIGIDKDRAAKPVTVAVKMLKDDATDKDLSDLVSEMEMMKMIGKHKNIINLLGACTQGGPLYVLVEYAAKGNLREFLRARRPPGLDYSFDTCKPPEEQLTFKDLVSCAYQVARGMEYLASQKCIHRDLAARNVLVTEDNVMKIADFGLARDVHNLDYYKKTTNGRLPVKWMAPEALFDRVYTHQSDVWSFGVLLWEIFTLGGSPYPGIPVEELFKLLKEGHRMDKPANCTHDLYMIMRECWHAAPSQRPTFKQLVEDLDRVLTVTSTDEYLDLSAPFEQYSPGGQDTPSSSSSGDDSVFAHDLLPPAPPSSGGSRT
Receptor-type tyrosine-protein kinase FLT3 (Homo sapiens), sequence (P36888 whole entry): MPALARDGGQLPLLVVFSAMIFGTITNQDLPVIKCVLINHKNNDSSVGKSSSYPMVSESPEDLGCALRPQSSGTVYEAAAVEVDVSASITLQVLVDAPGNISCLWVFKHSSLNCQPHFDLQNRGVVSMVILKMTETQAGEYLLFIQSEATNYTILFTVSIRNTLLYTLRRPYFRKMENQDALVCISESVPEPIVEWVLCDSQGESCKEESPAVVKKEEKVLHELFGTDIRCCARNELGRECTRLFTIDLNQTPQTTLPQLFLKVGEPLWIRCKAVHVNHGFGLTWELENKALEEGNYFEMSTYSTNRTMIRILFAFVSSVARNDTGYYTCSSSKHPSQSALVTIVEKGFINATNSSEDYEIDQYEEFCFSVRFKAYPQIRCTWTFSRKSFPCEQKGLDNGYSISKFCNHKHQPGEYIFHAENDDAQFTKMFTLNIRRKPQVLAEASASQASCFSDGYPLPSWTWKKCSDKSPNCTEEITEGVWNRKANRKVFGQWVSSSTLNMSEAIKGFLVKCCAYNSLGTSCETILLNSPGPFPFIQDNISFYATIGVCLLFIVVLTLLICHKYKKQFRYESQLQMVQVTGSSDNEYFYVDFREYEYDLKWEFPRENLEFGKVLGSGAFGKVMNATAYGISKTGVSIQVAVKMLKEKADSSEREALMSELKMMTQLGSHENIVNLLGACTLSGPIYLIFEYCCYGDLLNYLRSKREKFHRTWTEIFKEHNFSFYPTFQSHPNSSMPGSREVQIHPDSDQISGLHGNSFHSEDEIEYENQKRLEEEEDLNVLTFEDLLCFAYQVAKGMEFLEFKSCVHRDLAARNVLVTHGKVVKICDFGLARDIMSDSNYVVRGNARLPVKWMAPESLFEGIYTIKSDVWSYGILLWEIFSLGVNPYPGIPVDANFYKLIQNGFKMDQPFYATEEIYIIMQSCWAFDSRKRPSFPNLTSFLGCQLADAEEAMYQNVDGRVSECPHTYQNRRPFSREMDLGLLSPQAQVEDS
G protein-coupled receptor kinase 3 (Homo sapiens), sequence (P35626 whole entry): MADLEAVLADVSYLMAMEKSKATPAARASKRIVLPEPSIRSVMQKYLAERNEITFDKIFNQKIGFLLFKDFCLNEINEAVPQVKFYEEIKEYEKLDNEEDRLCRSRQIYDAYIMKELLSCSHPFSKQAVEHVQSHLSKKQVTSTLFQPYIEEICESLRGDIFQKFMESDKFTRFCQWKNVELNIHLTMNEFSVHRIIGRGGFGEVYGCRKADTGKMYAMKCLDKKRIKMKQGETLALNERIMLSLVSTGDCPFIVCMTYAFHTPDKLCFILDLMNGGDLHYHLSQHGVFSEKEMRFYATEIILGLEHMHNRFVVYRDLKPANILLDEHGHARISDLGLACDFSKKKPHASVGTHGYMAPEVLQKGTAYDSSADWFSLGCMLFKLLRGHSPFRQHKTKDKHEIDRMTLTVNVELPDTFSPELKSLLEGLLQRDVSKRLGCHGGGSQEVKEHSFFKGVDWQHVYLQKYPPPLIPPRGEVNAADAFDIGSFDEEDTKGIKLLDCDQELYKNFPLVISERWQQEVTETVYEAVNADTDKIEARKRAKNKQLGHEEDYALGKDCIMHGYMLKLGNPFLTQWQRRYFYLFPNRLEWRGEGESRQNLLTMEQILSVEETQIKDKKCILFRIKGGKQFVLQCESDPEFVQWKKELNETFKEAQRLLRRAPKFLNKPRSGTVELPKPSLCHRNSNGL
Receptor tyrosine-protein kinase erbB-4 (Homo sapiens), sequence (Q15303 whole entry): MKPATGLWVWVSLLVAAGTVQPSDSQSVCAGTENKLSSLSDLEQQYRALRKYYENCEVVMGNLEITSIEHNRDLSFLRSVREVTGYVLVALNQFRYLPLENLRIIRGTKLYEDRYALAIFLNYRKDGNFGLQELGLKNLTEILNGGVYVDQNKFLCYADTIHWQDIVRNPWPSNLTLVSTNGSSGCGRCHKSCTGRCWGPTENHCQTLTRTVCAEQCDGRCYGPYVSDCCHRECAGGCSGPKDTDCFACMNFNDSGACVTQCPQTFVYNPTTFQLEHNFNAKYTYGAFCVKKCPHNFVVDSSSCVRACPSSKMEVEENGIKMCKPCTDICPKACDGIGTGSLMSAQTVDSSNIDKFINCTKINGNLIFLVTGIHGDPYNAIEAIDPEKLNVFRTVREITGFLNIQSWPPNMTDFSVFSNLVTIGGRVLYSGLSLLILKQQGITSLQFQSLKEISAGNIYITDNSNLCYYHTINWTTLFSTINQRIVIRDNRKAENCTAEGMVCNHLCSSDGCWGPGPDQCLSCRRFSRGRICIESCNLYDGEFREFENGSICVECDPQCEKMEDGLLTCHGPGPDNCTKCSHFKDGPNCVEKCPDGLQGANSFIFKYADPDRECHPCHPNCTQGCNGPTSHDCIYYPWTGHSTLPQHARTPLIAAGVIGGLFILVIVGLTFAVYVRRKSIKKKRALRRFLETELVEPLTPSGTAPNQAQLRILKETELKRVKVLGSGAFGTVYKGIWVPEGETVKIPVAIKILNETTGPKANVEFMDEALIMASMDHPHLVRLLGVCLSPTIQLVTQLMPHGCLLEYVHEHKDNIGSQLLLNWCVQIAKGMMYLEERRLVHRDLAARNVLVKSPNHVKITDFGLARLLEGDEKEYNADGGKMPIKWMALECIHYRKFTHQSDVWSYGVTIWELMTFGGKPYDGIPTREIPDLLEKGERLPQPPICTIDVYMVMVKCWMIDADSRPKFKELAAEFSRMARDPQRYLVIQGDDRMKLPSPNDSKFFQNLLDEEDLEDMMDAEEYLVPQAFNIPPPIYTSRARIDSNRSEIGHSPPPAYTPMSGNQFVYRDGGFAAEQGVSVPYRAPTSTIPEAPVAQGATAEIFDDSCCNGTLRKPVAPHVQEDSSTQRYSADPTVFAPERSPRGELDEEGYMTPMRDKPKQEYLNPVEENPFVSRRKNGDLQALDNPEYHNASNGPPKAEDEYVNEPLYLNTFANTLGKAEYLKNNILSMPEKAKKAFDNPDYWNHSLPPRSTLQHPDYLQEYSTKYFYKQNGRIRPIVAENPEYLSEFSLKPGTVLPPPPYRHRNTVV
Activin receptor type-1-like (Homo sapiens), sequence (P37023 whole entry): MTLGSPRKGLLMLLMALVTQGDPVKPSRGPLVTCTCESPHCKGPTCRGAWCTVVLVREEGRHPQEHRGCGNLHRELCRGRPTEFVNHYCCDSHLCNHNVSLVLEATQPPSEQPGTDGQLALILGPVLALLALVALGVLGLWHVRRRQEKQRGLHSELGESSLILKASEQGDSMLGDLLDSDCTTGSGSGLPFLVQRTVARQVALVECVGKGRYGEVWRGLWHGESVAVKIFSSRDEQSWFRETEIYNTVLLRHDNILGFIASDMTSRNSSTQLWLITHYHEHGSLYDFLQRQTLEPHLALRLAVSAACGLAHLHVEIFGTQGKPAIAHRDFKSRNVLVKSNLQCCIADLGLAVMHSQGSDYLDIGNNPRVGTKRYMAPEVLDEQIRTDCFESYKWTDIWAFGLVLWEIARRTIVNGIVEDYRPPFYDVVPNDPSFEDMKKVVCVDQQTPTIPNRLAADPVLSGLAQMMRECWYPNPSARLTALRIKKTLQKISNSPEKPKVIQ
Serine/threonine-protein kinase MARK1 (Homo sapiens), sequence (Q9P0L2 whole entry, looked up): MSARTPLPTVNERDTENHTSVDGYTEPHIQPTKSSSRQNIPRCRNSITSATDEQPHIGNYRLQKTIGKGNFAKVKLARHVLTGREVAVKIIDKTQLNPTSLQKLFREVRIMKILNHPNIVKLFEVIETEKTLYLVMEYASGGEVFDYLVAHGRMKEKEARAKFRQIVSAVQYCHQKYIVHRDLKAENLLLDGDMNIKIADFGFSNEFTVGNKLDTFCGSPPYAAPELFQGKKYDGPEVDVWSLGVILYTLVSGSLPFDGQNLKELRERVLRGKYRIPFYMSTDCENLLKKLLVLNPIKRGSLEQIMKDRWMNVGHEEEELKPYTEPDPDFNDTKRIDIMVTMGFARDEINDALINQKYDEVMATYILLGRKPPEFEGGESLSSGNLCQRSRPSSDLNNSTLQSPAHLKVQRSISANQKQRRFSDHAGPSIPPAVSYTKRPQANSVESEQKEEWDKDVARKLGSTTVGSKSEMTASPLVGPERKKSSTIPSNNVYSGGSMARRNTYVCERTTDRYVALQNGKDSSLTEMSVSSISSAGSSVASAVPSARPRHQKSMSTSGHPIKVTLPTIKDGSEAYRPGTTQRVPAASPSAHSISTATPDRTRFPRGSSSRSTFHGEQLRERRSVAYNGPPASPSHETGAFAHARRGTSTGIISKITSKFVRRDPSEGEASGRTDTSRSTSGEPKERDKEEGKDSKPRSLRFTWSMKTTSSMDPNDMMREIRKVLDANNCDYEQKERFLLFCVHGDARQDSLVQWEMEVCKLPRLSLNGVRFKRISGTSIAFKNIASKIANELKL

A word on the IC50: it is the concentration that inhibits the measured activity by half. What is called MRT inf is a mean duration of stay, worked out from the concentration-time curve. A word on the Cmax: it is the highest concentration seen after dosing. Consider `CN1C(=O)c2sccc2N(C)c2nc(Nc3ccc(S(N)(=O)=O)cc3)ncc21`, for which, in [1], the IC50 came out at 38.1 nM. Moreover, the Activity in data set [2] was 11%; in data set [3], 100%; in [4] it was 84%; in data set [5], 85%; in [6], 79%; in data set [7] it was 98%. The Activity in data set [8] came out at 100%; in data set [9], 87%; in data set [10], 92%; in data set [11], 85%; in data set [12] it was 93%; in [13], 0.15%. Further, the Activity was 71% in data set [14], 15% in data set [18] and around 40% in the data set with Mus musculus [19]. In data set [15], the MRT inf came to 1.36 h. Also, the concentration in data set [16] peaked (Cmax) at 118 ng/mL. In the data set on Mus musculus [17], the inhibition entry was “Active”. Also, in the data set on Mus musculus [20], the result was Active.
